High-throughput results: PubChem, The Scripps Research Institute Molecular Screening Center
Rows were chosen to be rich in hits. Some 2.9% of all compounds tested hit in one or more screens of this group.
CHO-K1 Ca antag: nonselective inhibitor or artifact in parental CHO-K1 cells; ATP-induced calcium, Fluo-8 fluorescence; inhibition, % at 3 µM; 360,000 tested, 0.6% active; AID 602250;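 active means inhibition above a per-plate cutoff, the plate's mean sample inhibition plus 3 SD, cut at about 24% in these data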;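 further: 0% = DMSO plus EC80 ATP and 100% = DMSO alone without ATP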
M1 PAM parental: M1 PAM counterscreen hit in parental CHO-K1 cells | ATP EC20, Fluo-8 calcium fluorescence; 0% at ATP EC20, 100% at ATP max | activation, % at 3 µM | 360,000 tested, 0.02% active;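 active means activation above the run cutoff, the mean activation of all test compounds plus 3 SD, cut at about 40% in these data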;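 further: peak over basal fluorescence ratio in a 140 s read after ATP addition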
OX1R antag-1: OX1R (human) antagonism | inhibition, % at 6.6 µM | 330,000 tested, 1.8% active | OX1R-expressing cells, FRET antagonist read-out | AID 485270 | O43613; in the data active means inhibition mostly above about 38%, no sharp cut-off; inactive means mostly below about 40%;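 further: 0% = agonist challenge alone and 100% = reference antagonist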
Target sequence (O43613 whole entry, looked up): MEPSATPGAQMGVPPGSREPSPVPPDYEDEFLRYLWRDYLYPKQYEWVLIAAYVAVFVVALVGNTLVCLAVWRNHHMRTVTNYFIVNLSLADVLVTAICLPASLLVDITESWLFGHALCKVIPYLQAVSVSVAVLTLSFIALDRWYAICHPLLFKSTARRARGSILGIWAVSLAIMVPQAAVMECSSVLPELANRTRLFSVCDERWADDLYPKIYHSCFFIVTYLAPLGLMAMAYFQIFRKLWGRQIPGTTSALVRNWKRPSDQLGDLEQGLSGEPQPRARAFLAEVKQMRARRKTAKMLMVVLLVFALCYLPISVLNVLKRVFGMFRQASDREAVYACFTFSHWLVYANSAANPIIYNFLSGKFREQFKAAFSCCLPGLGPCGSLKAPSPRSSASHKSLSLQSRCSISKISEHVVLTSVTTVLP
CHO parental Ca: counter-screen for OX1R antagonists: effect in parental CHO cells | parental CHO-K1, ATP-induced calcium, Fluo-8 fluorescence | inhibition, % at 5.6 µM | AID 463079 | 330,000 tested, 0.63% active;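 active means inhibition above that plate's mean sample inhibition plus 3 SD, cut at about 26% in these data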;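 further: 0% = ATP-challenged DMSO wells and 100% = DMSO wells without ATP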
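test system = CHO parental line | reagent = ATP stimulus | measured by = intracellular calcium via Fluo-8 no-wash fluorescent dye | control set = ATP and no-ATP DMSO wells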
OX1R antag-2: blocks the human orexin 1 receptor | CHO/OX1R cells, Fluo-8 calcium fluorescence, orexin A | inhibition, % at 5 µM | 330,000 tested, 0.43% active;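 active means inhibition above its plate's threshold, mean inhibition of all tested compounds on the plate plus 3 SD, cut at about 37% in these data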;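 further: 0% = orexin A challenge wells and 100% = SB-334867-A antagonist wells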
M1 ag parental: counter-screen for M1 agonists: effect in parental CHO-K1 cells; Fluo-8 calcium fluorescence; scaled to maximal ATP response, vehicle zero; 360,000 tested, 0.48% active; activation, % at 3 µM; in the data active means activation above about 15%;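 further: untransfected CHO-K1 host cells lacking M1 receptor as counterscreen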
Starred values were filed as active, the others as inactive.

Results for O=C(NCCCn1ccnc1)/C(=C/c1ccco1)NC(=O)c1cccs1 ?
CHO-K1 Ca antag: -11; M1 PAM parental: 22; OX1R antag-1: 12; CHO parental Ca: -1; OX1R antag-2: -14; M1 ag parental: 1

How did S=C(Nc1ccc(Cl)c(Cl)c1)NC1CCN(Cc2ccccc2)CC1 do in these assays?
CHO-K1 Ca antag: 24*; M1 PAM parental: 14; OX1R antag-1: 0; CHO parental Ca: 93*; OX1R antag-2: 96*; M1 ag parental: 12

Results for CCOC(=O)C1(CCc2ccccc2)CCN(C(=O)C2CCOCC2)CC1 ?
CHO-K1 Ca antag: 25*; M1 PAM parental: -17; OX1R antag-1: 14; CHO parental Ca: -13; OX1R antag-2: -16; M1 ag parental: 0

How did Cc1ccc(S(=O)(=O)CCC(=O)OCc2nnc(-c3ccc([N+](=O)[O-])cc3)o2)cc1 do in these assays?
CHO-K1 Ca antag: -10; M1 PAM parental: -8; M1 ag parental: 5

Results for COc1ccc(C(CCNCc2ccc(OC(C)C)cc2)c2ccccc2OC)cc1 (stereo unspecified) ?
CHO-K1 Ca antag: 14; M1 PAM parental: -4; OX1R antag-1: 3; CHO parental Ca: 13; OX1R antag-2: -4; M1 ag parental: 18*

Results for CC(=O)OCCNc1cc(SCc2ccco2)c2nonc2c1[N+](=O)[O-] ?
CHO-K1 Ca antag: -1; M1 PAM parental: 22; OX1R antag-1: 46; CHO parental Ca: -1; OX1R antag-2: -6; M1 ag parental: 2

What do the screens show for `O=C(O)c1ccccc1-c1ccc([N+](=O)[O-])cc1Cl`?
CHO-K1 Ca antag: -2; M1 PAM parental: 3; M1 ag parental: 0

How did Cc1ccc(S(=O)(=O)N(C)C)cc1NC(=O)C(C)Sc1ccccc1 (stereo unspecified) do in these assays?
CHO-K1 Ca antag: 12; M1 PAM parental: -9; OX1R antag-1: 11; CHO parental Ca: -15; OX1R antag-2: -27; M1 ag parental: 0

Results for C/C(=N\Nc1nc2ccccc2nc1C)c1ccccc1O ?
CHO-K1 Ca antag: 15; M1 PAM parental: -8; OX1R antag-1: 64*; CHO parental Ca: 6; OX1R antag-2: -10; M1 ag parental: 0

Results for COCCNC(=O)Cc1ccc(F)cc1 ?
CHO-K1 Ca antag: -12; M1 PAM parental: 19; OX1R antag-1: -1; CHO parental Ca: -6; OX1R antag-2: 0; M1 ag parental: 0

Results for CC(=O)Oc1ccc2c(c1)O/C(=C\c1ccncc1)C2=O ?
CHO-K1 Ca antag: -10; M1 PAM parental: 17; OX1R antag-1: 33; CHO parental Ca: -1; OX1R antag-2: -10; M1 ag parental: 18*

How did CN(C)c1ccc(-c2nn3c(C4CCCCC4)nnc3s2)cc1 do in these assays?
CHO-K1 Ca antag: 30*; M1 PAM parental: -7; OX1R antag-1: 17; CHO parental Ca: -10; OX1R antag-2: -16; M1 ag parental: 0

Results for CCc1nnc(NS(=O)(=O)c2ccccc2)s1 ?
CHO-K1 Ca antag: 4; M1 PAM parental: -1; OX1R antag-1: 6; CHO parental Ca: 0; OX1R antag-2: -5; M1 ag parental: 0

What do the screens show for `CN1/C(=C\P(=O)(N(C)C)N(C)C)C(C)(C)c2ccccc21`?
CHO-K1 Ca antag: 16; M1 PAM parental: 5; OX1R antag-1: 25; CHO parental Ca: 45*; OX1R antag-2: 77*; M1 ag parental: 2

What do the screens show for `Cc1c(C(=O)Nc2ccccn2)oc2ccccc12`?
CHO-K1 Ca antag: -8; M1 PAM parental: 6; OX1R antag-1: 52*; CHO parental Ca: -7; OX1R antag-2: 2; M1 ag parental: 0

How did O=[N+]([O-])c1cc(-c2ncccn2)c([N+](=O)[O-])s1 do in these assays?
CHO-K1 Ca antag: 4; M1 PAM parental: 18; OX1R antag-1: 64*; CHO parental Ca: 17; OX1R antag-2: 20; M1 ag parental: -1

What do the screens show for `CS(=O)(=O)c1ccc2nc(NC(=O)CS(=O)(=O)Cc3ccccc3)sc2c1`?
CHO-K1 Ca antag: -22; M1 PAM parental: 13; OX1R antag-1: 71*; CHO parental Ca: -8; OX1R antag-2: 11; M1 ag parental: 1

Results for Cc1onc(-c2c(Cl)cccc2Cl)c1C(=O)ONC(=O)c1cc(C(F)(F)F)cc(C(F)(F)F)c1 ?
CHO-K1 Ca antag: 6; M1 PAM parental: -17; OX1R antag-1: 5; CHO parental Ca: 5; OX1R antag-2: -21; M1 ag parental: 0

What do the screens show for `O=C(NNC1=NC2(CCCC2)Cc2ccccc21)c1cccnc1`?
CHO-K1 Ca antag: 7; M1 PAM parental: -17; OX1R antag-1: 8; CHO parental Ca: -5; OX1R antag-2: -21; M1 ag parental: 0

Results for Cc1cccc(S(=O)(=O)C(C#N)c2nc3ccccc3nc2N2CCCC2)c1 (stereo unspecified) ?
CHO-K1 Ca antag: 27*; M1 PAM parental: -9; OX1R antag-1: 16; CHO parental Ca: -8; OX1R antag-2: -9; M1 ag parental: 0

Results for CCc1nn(CCCC(=O)NCc2ccccc2Br)c(=O)c2cc3occc3n12 ?
CHO-K1 Ca antag: -14; M1 PAM parental: 20; OX1R antag-1: 17; CHO parental Ca: -22; OX1R antag-2: -29; M1 ag parental: 3

What do the screens show for `COc1cccc(C(=O)Nc2ccc3[nH]c(=O)[nH]c3c2)c1OC`?
CHO-K1 Ca antag: -12; M1 PAM parental: 14; OX1R antag-1: 24; CHO parental Ca: -1; OX1R antag-2: -2; M1 ag parental: 1

What do the screens show for `O=[N+]([O-])c1cnc2ccccc2c1`?
CHO-K1 Ca antag: -12; M1 PAM parental: 22; OX1R antag-1: 71*; CHO parental Ca: -8; OX1R antag-2: -3; M1 ag parental: 0

How did COc1ccccc1NC(=O)C(=O)NCCC1CCCCN1S(=O)(=O)c1ccc(F)cc1 (stereo unspecified) do in these assays?
CHO-K1 Ca antag: -22; M1 PAM parental: 18; OX1R antag-1: 37; CHO parental Ca: -20; OX1R antag-2: -19; M1 ag parental: 1

What do the screens show for `O=c1c2sc(-c3ccccc3)cc2nc2n1CCCCC2`?
CHO-K1 Ca antag: -16; M1 PAM parental: 19; OX1R antag-1: 6; CHO parental Ca: -22; OX1R antag-2: -28; M1 ag parental: 3

Results for O=C(CCc1nc(-c2ccc(Cl)cc2)no1)NC1CCCCC1 ?
CHO-K1 Ca antag: 5; M1 PAM parental: 2; OX1R antag-1: 21; CHO parental Ca: -3; OX1R antag-2: -10; M1 ag parental: 17*

How did O=C(Nc1ccccc1)N1CCN(c2nc(-c3ccccc3)ns2)CC1 do in these assays?
CHO-K1 Ca antag: 18; M1 PAM parental: -25; OX1R antag-1: 8; CHO parental Ca: -1; OX1R antag-2: -4; M1 ag parental: 10

What do the screens show for `COC(=O)[C@H](Cc1ccccc1)N1C/C=C\COc2c(Cl)cc(Cl)cc2S1(=O)=O`?
CHO-K1 Ca antag: -20; M1 PAM parental: 12; OX1R antag-1: 32*; CHO parental Ca: -12; OX1R antag-2: 35; M1 ag parental: 0
